Assays:
[1] = tested on: C. albicans susceptible strain HLY4123; experiment: Dose-response curves of test compounds against C. albicans with fluconazole; assay type: cell-based; conditions: for EC50: strain HLY4123, in the presence of fluconazole (0.25 μg/mL), mean ± SD of three independent experiments; for activity under the conditions of the assay: strain HLY4123, in combination with fluconazole
[2] = tested on: NIH 3T3 cells; experiment: Cytotoxicity against NIH 3T3 cells; assay type: cell-based; conditions: concentrations up to 1.5 mM
Summary of the method: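 Test compound applied to NIH 3T3 cells at concentrations up to 1.5 mM. Values are arithmetic means ± SD of three independent experiments.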

[3] = tested on: partially resistant clinical isolate of C. albicans CaCi-8; conditions: cited from earlier work; for active concentration: against CaCi-8 with fluconazole, none active below this, ref [48]–[50]

Cc1c(Cl)ccc2c1NC(=O)[C@]21N[C@H](Cc2ccccc2)[C@@H]2C(=O)N(c3ccc(F)cc3)C(=O)[C@@H]21 (racemic) [Compound 1, (±)-(3R,3′R,3a′R,6a′S)-3′-benzyl-6-chloro-5′-(4-fluorophenyl)-7-methyl-2′,3′,3a′,6a′-tetrahydro-4′H-spiro[indoline-3,1′-pyrrolo[3,4-c]pyrrole]-2,4′,6′(5′H)-trione]
EC50 [1]: 11 ± 4 nM | cytotoxicity [2]: only weak cytotoxicity

O=C1[C@H]2[C@@H](Cc3ccccc3)N[C@]3(C(=O)Nc4ccccc43)[C@H]2C(=O)N1Cc1ccccc1 (racemic) [Compound 8, (±)-(3R,3′R,3a′R,6a′S)-3′,5′-Dibenzyl-2′,3′,3a′,6a′-tetrahydro-4′H-spiro [indoline-3,1′-pyrrolo[3,4-c]pyrrole]-2,4′,6′(5′H)-trione]
EC50 [1]: ~10000 nM

O=C1[C@H]2[C@@H](Cc3c[nH]c4ccccc34)N[C@]3(C(=O)Nc4ccccc43)[C@H]2C(=O)N1Cc1ccccc1 (racemic) [Compound 9, (±)-(3R,3′R,3a′R,6a′S)-3′-((1H-Indol-3-yl)methyl)-5′-benzyl-2′,3′,3a′,6a′-tetrahydro-4′H-spiro[indoline-3,1′-pyrrolo[3,4-c]pyrrole]-2,4′,6′(5′H)-trione]
EC50 [1]: ~10000 nM

CC(C)(C)OC(=O)NCCCC[C@H]1N[C@]2(C(=O)Nc3ccccc32)[C@H]2C(=O)N(Cc3ccccc3)C(=O)[C@@H]12 (racemic) [Compound 10, (±)-tert-Butyl (4-((3R,3′R,3a′R,6a′S)-5′-benzyl-2,4′,6′-trioxo-3′,3a′,4′,5′, 6′,6a′-hexahydro-2′H-spiro[indoline-3,1′-pyrrolo[3,4-c]pyrrol]-3′-yl)butyl)carbamate]
EC50 [1]: > 100000 nM

O=C1[C@H]2[C@@H](Cc3ccccc3)N[C@]3(C(=O)N(Cc4ccccc4)c4ccccc43)[C@H]2C(=O)N1Cc1ccccc1 (racemic) [Compound 11, (±)-(3R,3′R,3a′R,6a′S)-1,3′,5′-Tribenzyl-2′,3′,3a′,6a′-tetrahydro-4′H-spi ro[indoline-3,1′-pyrrolo[3,4-c]pyrrole]-2,4′,6′(5′H)-trione]
EC50 [1]: > 10000 nM

O=C1[C@H]2[C@@H](Cc3ccccc3)N[C@]3(C(=O)N(Cc4ccccc4)c4ccccc43)[C@H]2C(=O)N1c1ccccc1 (racemic) [Compound 12, (±)-(3R,3′R,3a′R,6a′S)-1,3′-Dibenzyl-5′-phenyl-2′,3′,3a′,6a′-tetrahydro-4′H-spiro[indoline-3,1′-pyrrolo[3,4-c]pyrrole]-2,4′,6′(5′H)-trione]
EC50 [1]: > 100000 nM

Cc1c(Cl)ccc2c1NC(=O)[C@]21N[C@H](Cc2ccccc2)[C@@H]2C(=O)N(c3ccccc3)C(=O)[C@@H]21 (racemic) [Compound 13, (±)-(3R,3′R,3a′R,6a′S)-3′-Benzyl-6-chloro-7-methyl-5′-phenyl-2′,3′,3a′, 6a′-tetrahydro-4′H-spiro[indoline-3,1′-pyrrolo[3,4-c]pyrrole]-2,4′,6′ (5′H)-trione]
EC50 [1]: 1 ± 0.5 nM

Cc1c(Cl)ccc2c1NC(=O)[C@@]21[C@H]2C(=O)N(c3ccccc3)C(=O)[C@H]2[C@H]2CN(C(=O)OC(C)(C)C)CCN21 (racemic) [Compound 14, (±)-tert-Butyl (3R,3a′R,3b′S,9a′S)-6-chloro-7-methyl-1′,2,3′-trioxo-2′-phenyl-2′,3′,3a′,3b′,4′,6′,7′,9a′-octahydrospiro[indoline-3,9′-pyrrolo[3′, 4′:3,4]pyrrolo[1,2-a]pyrazine]-5′(1′H)-carboxylate]
EC50 [1]: 5.6 ± 3 nM

Cc1c(Cl)ccc2c1NC(=O)[C@@]21[C@H]2C(=O)N(c3ccc(F)cc3)C(=O)[C@H]2[C@H]2CN(C(=O)OC(C)(C)C)CCN21 (racemic) [Compound 15, (±)-tert-Butyl (3R,3a′R,3b′S,9a′S)-6-chloro-2′-(4-fluorophenyl)-7-methyl-1′,2,3′-trioxo-2′,3′,3a′,3b′,4′,6′,7′,9a′-octahydrospiro[indoline-3,9′-pyrrolo[3′,4′:3,4]pyrrolo[1,2-a]pyrazine]-5′(1′H)-carboxylate]
EC50 [1]: 37 ± 1 nM

Cc1c(Cl)ccc2c1NC(=O)[C@@]21[C@H]2C(=O)N(c3cc(C(F)(F)F)cc(C(F)(F)F)c3)C(=O)[C@H]2[C@H]2CN(C(=O)OC(C)(C)C)CCN21 (racemic) [Compound 16, (±)-tert-Butyl (3R,3a′R,3b′S,9a′S)-2′-(3,5-bis(trifluoromethyl)phenyl)-6-chloro-7-methyl-1′,2,3′-trioxo-2′,3′,3a′,3b′,4′,6′,7′,9a′-octahydrospiro [indoline-3,9′-pyrrolo[3′,4′:3,4]pyrrolo[1,2-a]pyrazine]-5′(1′H)-carboxy late]
EC50 [1]: 23.7 ± 10 nM

Cc1c(Cl)ccc2c1N(Cc1ccccc1)C(=O)[C@@]21[C@H]2C(=O)N(c3ccccc3)C(=O)[C@H]2[C@H]2CN(C(=O)OC(C)(C)C)CCN21 (racemic) [Compound 17, (±)-tert-butyl (3R,3a′R,3b′S,9a′S)-1-benzyl-6-chloro-7-methyl-1′,2,3′-trioxo-2′-phenyl-2′,3′,3a′,3b′,4′,6′,7′,9a′-octahydrospiro [indoline-3,9′-pyrrolo[3′,4′:3,4]pyrrolo[1,2-a]pyrazine]-5′(1′H)-carboxy late]
EC50 [1]: > 100000 nM

Cc1cccc2c1NC(=O)[C@@]21[C@H]2C(=O)N(c3ccccc3)C(=O)[C@H]2[C@H]2CN(C(=O)OC(C)(C)C)CCN21 (racemic) [Compound 22, (±)-tert-Butyl (3R,3a′R,3b′S,9a′S)-7-methyl-1′,2,3′-trioxo-2′-phenyl-2′, 3′,3a′,3b′,4′,6′,7′,9a′-octahydrospiro[indoline-3,9′-pyrrolo[3′,4′:3,4]pyrrolo[1,2-a]pyrazine]-5′(1′H)-carboxylate]
EC50 [1]: 213 ± 80 nM

Cc1ccc2c(c1C)NC(=O)[C@@]21[C@H]2C(=O)N(c3ccccc3)C(=O)[C@H]2[C@H]2CN(C(=O)OC(C)(C)C)CCN21 (racemic) [Compound 23, (±)-tert-Butyl (3R,3a′R,3b′S,9a′S)-6,7-dimethyl-1′,2,3′-trioxo-2′-phenyl-2′,3′,3a′,3b′,4′,6′,7′,9a′-octahydrospiro[indoline-3,9′-pyrrolo[3′,4′:3,4]pyrrolo[1,2-a]pyrazine]-5′(1′H)-carboxylate]
EC50 [1]: 5.7 ± 6 nM

Cc1c(Cl)ccc2c1NC(=O)[C@@]21[C@H]2C(=O)N(c3ccccc3)C(=O)[C@H]2[C@H]2CNCCN21 (racemic) [Compound 26, (±)-(3R,3a′R,3b′S,9a′S)-6-chloro-7-methyl-2′-phenyl-3a′,4′,5′,6′,7′,9a′-hexahydrospiro[indoline-3,9′-pyrrolo[3′,4′:3,4]pyrolo[1,2-a]pyrazine]-1′,2,3′(2′H,3b′H)-trione]
EC50 [1]: ~10000 nM

COC(=O)CCCCCCCCC(=O)N1CCN2[C@H](C1)[C@@H]1C(=O)N(c3ccccc3)C(=O)[C@@H]1[C@@]21C(=O)Nc2c1ccc(Cl)c2C (racemic) [Compound 27, (±)-methyl 10-((3R,3a′R,3b′S,9a′S)-6-chloro-7-methyl-1′,2,3′-trioxo-2′-phenyl-2′,3′,3a′,3b′,4′,6′,7′,9a′-octahydrospiro [indoline-3,9′-pyrrolo[3′,4′:3,4]pyrrolo[1,2-a]pyrazin]-5′(1′H)-yl)-10-oxodecanoate]
EC50 [1]: 37.9 ± 9 nM

CO[C@H](C(=O)N1CCN2[C@H](C1)[C@@H]1C(=O)N(c3ccccc3)C(=O)[C@@H]1[C@@]21C(=O)Nc2c1ccc(Cl)c2C)c1ccccc1 (racemic) [Compound 28, (±)-(3R,3a′R,3b′S,9a′S)-6-chloro-5′-((S)-2-methoxy-2-phenylacetyl)-7-methyl-2′-phenyl-3a′,4′,5′,6′,7′,9a′-hexahydrospiro [indoline-3,9′-pyrrolo[3′,4′:3,4]pyrrolo[1,2-a]pyrazine]-1′,2,3′(2′H, 3b′H)-trione]
EC50 [1]: 35 ± 7 nM

Cc1c(Cl)ccc2c1NC(=O)[C@@]21[C@H]2C(=O)N(c3ccccc3)C(=O)[C@H]2[C@H]2CN(C(=O)CCc3ccccc3)CCN21 (racemic) [Compound 29, (±)-(3R,3a′R,3b′S,9a′S)-6-chloro-7-methyl-2′-phenyl-5′-(3-phenylpropanoyl)-3a′,4′,5′,6′,7′,9a′-hexahydrospiro[indoline-3,9′-pyrrolo[3′,4′:3,4]pyrrolo[1,2-a]pyrazine]-1′,2,3′(2′H,3b′H)-trione]
EC50 [1]: 18.1 ± 4 nM

Cc1c(Cl)ccc2c1NC(=O)[C@]21N[C@@H](Cc2ccccc2)[C@H]2C(=O)N(c3ccc(F)cc3)C(=O)[C@H]21 [CID 6584729, (1S,3R,3aR,6aS)-1-benzyl-6′-chloro-5-(4-fluorophenyl)-7′-methylspiro[1,2,3a,6a-tetrahydropyrrolo[3,4-c]pyrrole-3,3′-1H-indole]-2′,4,6-trione]
EC50 ([3]; enhancing the effect of fluconazole against CaCi-8, ref [68]): 120 nM

Cc1c(Cl)ccc2c1NC(=O)[C@]21[C@H]2C(=O)N(c3ccccc3)C(=O)[C@H]2[C@@H]2C[C@@H](OC(=O)c3ccccc3)CN21 [Compound 25a, (+)-(3S,3a′S,7′R,8a′S,8b′R)-6-chloro-7-methyl-1′,2,3′-tri oxo-2′-phenyl-2′,3′,3a′,6′,7′,8′,8a′,8b′-octahydro-1′H-spiro[indoline-3,4′-pyrrolo[3,4-a]pyrrolizin]-7′-yl benzoate]
activity under the conditions of the assay [1]: almost no activity

Cc1c(Cl)ccc2c1NC(=O)[C@@]21[C@@H]2C(=O)N(c3ccccc3)C(=O)[C@@H]2[C@H]2C[C@@H](OC(=O)c3ccccc3)CN21 [Compound 25b, (−)-(3R,3a′R,7′R, 8a′R,8b′S)-6-chloro-7-methyl-1′,2,3′-trioxo-2′-phenyl-2′,3′,3a′,6′,7′,8′, 8a′,8b′-octahydro-1′H-spiro[indoline-3,4′-pyrrolo[3,4-a]pyrrolizin]-7′-yl benzoate]
activity under the conditions of the assay [1]: almost no activity

O=C(c1ccc(Cl)cc1)N1CCN(c2ccnc3cc(Cl)ccc23)CC1 [ML189]
active concentration [3]: ≥ 0.7 µM

COC(=O)Cn1nc(-c2cccc(OC)c2)c2ccccc21 [ML212]
active concentration [3]: ≥ 0.7 µM

O=C(Cn1c2ccccc2c2nc3n(c(=O)c21)CCS3)N1CCCC1 [ML229]
active concentration [3]: ≥ 0.7 µM

(±)-tert-Butyl (3R,3a′R,3b′S,9a′S)-2′-benzyl-1′,2,3′-trioxo-2′,3′,3a′,3b′, 4′,6′,7′,9a′-octahydrospiro[indoline-3,9′-pyrrolo[3′,4′:3,4]pyrrolo[1,2-a]pyrazine]-5′(1′H)-carboxylate [Compound 19]
EC50 [1]: > 100000 nM
